# From ChEMBL document CHEMBL6134796, “Development and Evaluation of Indole-Based Phospholipase D Inhibitors for Lung Cancer Immunotherapy” (J Med Chem, 2025)
# The source made the active and inactive calls. The rule behind the calls is not given here.
# Experiments:
# [1] = test system: A549; assay: Induction of apoptosis in human A549 cells assessed as increase in cleaved PARP activity measured up to 48 hrs in presence of gemcitabine by flow cytometry analysis; assay type: functional, cell-based
# In short: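 A549 cells given compound, gemcitabine, or both. Apoptosis assessed by PI staining, annexin V flow cytometry, cleaved PARP immunoblot, and caspase-3 activity. For caspase-3: drugs at 10 μM for 48 h, then 1 μM NucView 488 substrate for 30 min, with 1 μM Hoechst 33342, read by plate fluorescence.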
# [2] = test system: A549; assay: Inhibition of cell proliferation in human A549 cells assessed as reduction in Ki-67 expression; assay type: functional, cell-based
# In short: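 A549 cells immunostained for Ki67 with fluorescent secondary antibody; nuclei counterstained with 1 μM Hoechst 33342; confocal imaging; at least three independent experiments, mean ± SEM.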
# [3] = test system: Lewis lung carcinoma cell line; assay: Antitumor activity against mouse Lewis lung carcinoma cell line allografted in […] male C57BL/6 mouse model assessed as suppression of tumor formation at 10 mg/kg, po measured every other day for 3 weeks; assay type: functional, organism-based
# [4] = test system: Calu-6; assay: Cytotoxicity against human Calu-6 cells assessed as inhibition of cell growth incubated for 48 hrs by WST-1 assay; assay type: functional, cell-based; conditions: Calu-6, 48 h
# [5] = test system: A549; assay: Synergistic antiproliferative activity against human A549 cells assessed as reduction in cell proliferation measured up to 48 hrs in presence of gemcitabine by IncuCyte real-time imaging
# [6] = test system: A549; assay: Inhibition of PLD1 F789A mutant (unknown origin) overexpressed in human A549 cells; assay type: cell-based
# In short: (§1)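 A549 cells transfected with wild-type PLD1, PLD1 mutants (L425A, F614A, F789A) or PLD2, then compound-treated. PLD activity measured as [3H]phosphatidylbutanol formed in the presence of 1-butanol after [3H]myristic acid labeling, expressed as % of total lipid cpm. At least three independent experiments.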
# [7] = test system: A549; assay: Upregulation of CRT expression in human A549 cells by flow cytometry analysis; assay type: functional, cell-based
# In short: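 A549 cells treated with compound; surface "eat-me" and "don't eat-me" signal proteins measured by flow cytometry; at least three independent experiments, mean ± SEM.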
# [8] = biological target: Tubulin beta (Homo sapiens) (UniProt P68371+Q9H4B7+Q13509+P04350+Q3ZCM7+P07437+Q13885+Q9BVA1+Q9BUF5+A6NNZ2); assay: Binding affinity to beta-tubulin in human A549 cells assessed as protection against pronase E-mediated proteolysis at 2 to 20 uM incubated for 1 hr by DARTS assay; assay type: cell-based; conditions: dose 2-20 µM
# In short: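 A549 lysates made in buffer with protease and phosphatase inhibitors. Lysates were incubated with compound for 1 h at room temperature, then digested with Pronase for 10 min at RT. Digestion was quenched in SDS loading buffer by boiling 5 min. PLD1 and β-tubulin were detected by immunoblot.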
# [9] = test system: A549; assay: Downregulation of CD47 expression in human A549 cells by flow cytometry analysis; assay type: functional, cell-based
# In short: (§2)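 A549 cells treated with compound. Surface "don't eat-me" and "eat-me" markers measured by flow cytometry.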
# [10] = biological target: T1, Phospholipase D1 (Homo sapiens) (UniProt Q13393); assay: Inhibition of wild type PLD1 (unknown origin) overexpressed in human A549 cells; assay type: cell-based
# T1 sequence (whole entry): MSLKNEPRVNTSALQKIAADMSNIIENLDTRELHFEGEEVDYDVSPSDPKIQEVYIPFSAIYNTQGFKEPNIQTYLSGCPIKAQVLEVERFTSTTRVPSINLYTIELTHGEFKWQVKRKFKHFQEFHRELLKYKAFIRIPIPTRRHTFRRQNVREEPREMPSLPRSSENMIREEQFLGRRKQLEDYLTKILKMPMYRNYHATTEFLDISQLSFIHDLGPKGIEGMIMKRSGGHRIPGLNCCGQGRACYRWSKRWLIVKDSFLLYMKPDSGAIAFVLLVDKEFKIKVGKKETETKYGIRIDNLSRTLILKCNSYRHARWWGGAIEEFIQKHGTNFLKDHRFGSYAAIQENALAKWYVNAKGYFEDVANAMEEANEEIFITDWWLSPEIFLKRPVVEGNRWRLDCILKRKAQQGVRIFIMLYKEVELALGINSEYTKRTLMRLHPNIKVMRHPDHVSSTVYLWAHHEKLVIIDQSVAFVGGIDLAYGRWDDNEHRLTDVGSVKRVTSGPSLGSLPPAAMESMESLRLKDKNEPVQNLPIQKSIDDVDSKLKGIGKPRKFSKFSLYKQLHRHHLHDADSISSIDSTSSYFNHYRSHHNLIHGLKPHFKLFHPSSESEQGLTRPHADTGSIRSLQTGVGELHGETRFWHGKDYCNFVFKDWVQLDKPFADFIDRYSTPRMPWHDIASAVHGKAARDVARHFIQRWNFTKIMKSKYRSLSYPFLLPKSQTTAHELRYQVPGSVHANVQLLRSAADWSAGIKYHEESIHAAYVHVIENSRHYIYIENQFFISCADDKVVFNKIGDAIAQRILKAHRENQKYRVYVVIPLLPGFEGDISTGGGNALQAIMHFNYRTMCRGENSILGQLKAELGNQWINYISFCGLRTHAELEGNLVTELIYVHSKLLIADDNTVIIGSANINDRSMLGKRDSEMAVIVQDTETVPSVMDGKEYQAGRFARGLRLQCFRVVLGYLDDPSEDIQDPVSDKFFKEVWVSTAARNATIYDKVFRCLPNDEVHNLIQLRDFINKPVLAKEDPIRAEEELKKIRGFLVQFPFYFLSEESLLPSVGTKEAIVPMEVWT
# In short: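 A549 cells transfected with wild-type PLD1, labeled with [3H] myristic acid; PLD activity as [3H] phosphatidylbutanol formed by transphosphatidylation with 1-butanol, expressed as percent of total lipid cpm in PtdBut; alternatively, cells treated 1 h and read by Amplex Red kit (ex 540/em 590 nm); at least three independent experiments.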
# [11] = biological target: Phospholipase D2 (Homo sapiens) (UniProt O14939); assay: Inhibition of PLD2 (unknown origin) overexpressed in human A549 cells; assay type: cell-based; in short: as §1
# Chain of Phospholipase D2 (Homo sapiens) (O14939 whole entry): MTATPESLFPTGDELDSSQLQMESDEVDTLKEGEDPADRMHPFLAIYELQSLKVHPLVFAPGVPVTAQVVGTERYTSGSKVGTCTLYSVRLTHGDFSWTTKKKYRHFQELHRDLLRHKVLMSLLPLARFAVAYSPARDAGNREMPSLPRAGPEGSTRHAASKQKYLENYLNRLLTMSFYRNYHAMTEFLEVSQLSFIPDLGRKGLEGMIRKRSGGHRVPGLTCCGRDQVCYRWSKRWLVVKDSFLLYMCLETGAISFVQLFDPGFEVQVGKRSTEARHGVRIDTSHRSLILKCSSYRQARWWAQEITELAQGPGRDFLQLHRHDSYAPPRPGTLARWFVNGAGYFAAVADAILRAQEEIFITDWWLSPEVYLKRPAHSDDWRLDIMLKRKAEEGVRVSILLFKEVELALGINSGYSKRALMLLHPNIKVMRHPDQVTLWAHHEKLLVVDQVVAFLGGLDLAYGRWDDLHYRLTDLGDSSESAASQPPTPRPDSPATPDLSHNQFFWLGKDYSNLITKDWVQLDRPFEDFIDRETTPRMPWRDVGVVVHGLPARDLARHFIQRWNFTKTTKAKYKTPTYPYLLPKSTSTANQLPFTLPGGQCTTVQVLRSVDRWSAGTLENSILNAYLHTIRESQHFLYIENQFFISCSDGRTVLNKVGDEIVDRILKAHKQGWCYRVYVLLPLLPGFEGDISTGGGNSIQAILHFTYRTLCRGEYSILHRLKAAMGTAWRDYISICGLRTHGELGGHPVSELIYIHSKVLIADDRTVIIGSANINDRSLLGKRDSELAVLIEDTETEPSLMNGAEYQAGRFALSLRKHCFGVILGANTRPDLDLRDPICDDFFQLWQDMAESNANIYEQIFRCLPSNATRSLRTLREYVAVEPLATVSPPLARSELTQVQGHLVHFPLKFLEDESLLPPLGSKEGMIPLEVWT
# [12] = test system: Mus musculus; assay: In vivo inhibition of KRAS activation in male C57BL/6 mouse allografted with mouse Lewis lung carcinoma cell line assessed as decrease in RAS level at 10 mg/kg, po; assay type: functional, organism-based
# [13] = test system: A549; assay: Downregulation of PD-L1 expression in human A549 cells by flow cytometry analysis; assay type: functional, cell-based; in short: as §2
# [14] = test system: A549; assay: Cytotoxicity against human A549 cells assessed as increase in cell death rate by WST-1 assay; assay type: functional, cell-based; conditions: time 2-48 hrs
# [15] = Toxicity in male C57BL/6 mouse assessed as effect on body weight at 10 mg/kg, po measured every other day for 3 weeks; assay type: organism-based; conditions: in vivo, 504 h
# [16] = test system: A549 (human); assay: Cytotoxicity against human A549 cells assessed as decrease in cell growth by WST-1 assay; conditions: time 2-48 hrs
smiles,measurement,setting,value
O=C(CCc1c[nH]c2ccccc12)Nc1cc(C(F)(F)F)cc(C(F)(F)F)c1,Activity,[1],Active
same,inhibition,[2],Active
same,Activity,[3],Active
same,IC50,[4],19 µM
same,Activity,[5],Active
same,inhibition,[6],inactive
same,Activity,[7],Active
same,Activity,[8],inactive
same,Activity,[9],Active
same,inhibition,[10],Active
same,inhibition,[11],inactive
same,inhibition,[12],Active
same,Activity,[13],Active
same,Activity,[14],Time-dependent-effect
same,Activity,[15],Non-toxic
same,Activity,[16],Time-dependent-effect
